Bioassay records (PubChem)
In the library only some 2.3% were active in any assay of this set; here they are far more common.
TRPC4 inh: TRPC4 (mouse) channel inhibition. Q9QUQ5. HEK293 TRPC4beta/mu-opioid, DAMGO-evoked Fluo4 calcium flux; stronger effect = lower value. B-score at 10 µM. hit rate 0.39% among 300,000. AID 2247;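 active means B-score over 3 SD under the library average, no early fluorescence shift, positive overall ratio signal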
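Material: HEK293 cells with stable TRPC4beta plus mu-opioid receptor expression / Probe or stimulus: DAMGO in two steps, submaximal then maximal / Compound: single concentration per test compound / Technique: kinetic Fluo4 fluorescence imaging of calcium influx / Read-out: per-well B score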
TRPC4 potent: allosterically enhances the mouse TRPC4 cation channel; hit rate 0.42% among 310,000; Q9QUQ5; B-score at 10 µM; HEK293 TRPC4beta/mu-opioid, DAMGO EC20, Fluo-4 Ca2+ flux; stronger effect = higher value;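 active means B-score of calcium response area above 5 SD of library B-scores, with initial fluorescence ratio within 5 SD of library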;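 further: B-score of integrated fluorescence ratio over time as area under calcium response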
TRPC6 activator: activates the mouse TRPC6 cation channel. Q61143. HEK293-TRPC6 membrane potential dye fluorescence; stronger effect = higher value. B-score at 10 µM. hit rate 0.13% among 310,000. AID 2550;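 active means B-score of the integrated fluorescence ratio above library mean plus 3 SD, and starting fluorescence ratio within library mean plus 5 SD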;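 further: higher score means more depolarization so channel activation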
Target sequence (Q61143 whole entry, looked up): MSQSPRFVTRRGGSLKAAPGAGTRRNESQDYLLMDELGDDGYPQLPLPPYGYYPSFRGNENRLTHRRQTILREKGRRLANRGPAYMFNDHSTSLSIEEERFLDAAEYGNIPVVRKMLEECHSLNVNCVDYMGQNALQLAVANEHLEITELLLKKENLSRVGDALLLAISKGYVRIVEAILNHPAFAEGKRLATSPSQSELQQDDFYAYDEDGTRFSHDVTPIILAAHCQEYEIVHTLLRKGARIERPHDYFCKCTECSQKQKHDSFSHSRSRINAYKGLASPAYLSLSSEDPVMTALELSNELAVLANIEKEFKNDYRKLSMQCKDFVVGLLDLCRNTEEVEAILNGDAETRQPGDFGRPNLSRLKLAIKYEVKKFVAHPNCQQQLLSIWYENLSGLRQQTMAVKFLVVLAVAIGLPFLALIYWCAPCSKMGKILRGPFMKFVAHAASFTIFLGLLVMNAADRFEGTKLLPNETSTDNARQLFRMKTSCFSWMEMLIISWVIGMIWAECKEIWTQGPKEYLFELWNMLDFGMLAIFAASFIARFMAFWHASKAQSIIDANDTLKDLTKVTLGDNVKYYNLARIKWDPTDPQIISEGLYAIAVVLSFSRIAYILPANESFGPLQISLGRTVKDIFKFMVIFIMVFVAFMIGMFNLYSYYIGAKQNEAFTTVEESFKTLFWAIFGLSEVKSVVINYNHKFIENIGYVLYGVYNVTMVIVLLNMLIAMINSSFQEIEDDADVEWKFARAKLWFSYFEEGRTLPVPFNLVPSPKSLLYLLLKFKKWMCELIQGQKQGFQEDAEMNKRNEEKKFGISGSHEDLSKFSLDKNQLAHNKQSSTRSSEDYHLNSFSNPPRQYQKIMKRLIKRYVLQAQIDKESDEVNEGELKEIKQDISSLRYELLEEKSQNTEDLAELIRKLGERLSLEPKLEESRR
TRPC4 act: TRPC4 (mouse) channel activation; B-score at 10 µM; hit rate 0.49% among 310,000; HEK293 TRPC4beta/mu-opioid, Fluo4 calcium fluorescence; stronger effect = higher value; Q9QUQ5;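 active means B-score above 5 SD of library B-scores, and initial fluorescence ratio not above library mean plus 5 SD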;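 further: positive B-score marks a calcium rise read as TRPC4 activation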
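System – HEK293 cells stably co-expressing mouse TRPC4beta and mu-opioid receptor · Signal – Fluo4 calcium-sensitive dye fluorescence, kinetic, 1 Hz baseline · Benchmarks – buffer (low) and maximal DAMGO (high) · Read-out – B score of integrated fluorescence ratio per well · Incubation – dye loading 45 min room temperature, 110 s kinetic read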
TRPC6 inh: mouse TRPC6 channel inhibition; Q61143; HEK293-TRPC6, membrane potential dye, ACh-evoked depolarization; stronger effect = lower value; B-score at 10 µM; hit rate 1.1% among 310,000; AID 2553;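 active means B-score under library mean minus 3 SD, initial fluorescence not abnormally high, positive integrated signal ratio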;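 further: B-score derived from integrated fluorescence ratio over the kinetic read; more negative B-score means stronger inhibition of depolarization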
TRPC4 spec 2: second selectivity test of TRPC6 inhibitors: effect on mouse TRPC4; HEK293 TRPC4/MOR, membrane potential dye fluorescence; channel activated by saturating DAMGO dose; hit rate 42% among 920; shares compounds with TRPC6 inh; inhibition, % at 10 µM; AID 2776;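 active means compounds whose fluorescence signal differed from control wells by over 3 SD, either direction, in both duplicate plates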
TRPC4 spec: mouse TRPC4 off-target activity of TRPC6 inhibitors; shares compounds with TRPC6 inh; hit rate 61% among 920; activity change, negative = inhibition, % at 10 µM; HEK293 TRPC4/mu-opioid, membrane potential fluorescence; AID 2777;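 active means rise or fall in signal beyond 3 SD of buffer-only wells in both replicate plates, either sign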;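 further: integrated kinetic ratio of fluorescence range over baseline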
HEK293 MPD ctr 2-1: parental HEK293 nonspecific activity of TRPC6 inhibitors, second screen; shares compounds with TRPC6 inh; parental HEK293 membrane potential dye fluorescence; maximal acetylcholine challenge after compound addition; signal change vs control, % at 10 µM; hit rate 31% among 920;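 active means membrane potential signal moving either way by over 3 SD of the maximum-effect control, in both duplicate plates, meaning non-specific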
HEK293 MPD ctr-1: parental HEK293 nonspecific activity of TRPC6 inhibitors; membrane potential signal change, % at 10 µM; parental HEK293 membrane potential dye fluorescence; shares compounds with TRPC6 inh; hit rate 60% among 920; AID 2780;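 active means membrane potential signal shifting up or down by more than 3 SD of buffer-only wells, on both duplicate plates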
HEK293 MPD ctr-2: counter-screen for TRPC6 modulators: effect in parental HEK293 cells | shares compounds with TRPC6 inh | membrane potential dye fluorescence | membrane potential signal change, % at 10 µM | hit rate 51% among 2,400;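 active means membrane potential signal moves up or down beyond 5 SD from buffer-only wells, on both duplicate plates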
HEK293 MPD ctr 2-2: second check of TRPC6 modulator effects in parental HEK293 cells. inhibition, % at 10 µM. shares compounds with TRPC6 inh. AID 488926. membrane potential dye fluorescence; after compound, maximal acetylcholine stimulation. hit rate 14% among 2,400;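 active means membrane potential signal drops by more than 5 SD from the mean control signal, in both duplicate plates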;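 further: plate controls were acetylcholine ECmax control wells for no effect and buffer only wells for full effect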
TRPC4 ctr mod: mouse TRPC4 off-target activity of TRPC6 modulators; AID 488927; hit rate 69% among 2,400; percent change from control (negative = decrease, positive = increase), % at 10 µM; HEK293 TRPC4/mu-opioid, membrane potential fluorescence; shares compounds with TRPC6 inh;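 active means membrane potential signal moved up or down beyond 5 SD of buffer control wells, in both duplicate plates, actives on both sides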;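 further: plate controls were assay buffer wells for no effect and DAMGO maximal-effect wells for full effect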
TRPC4 ctr inh 2: mouse TRPC4 off-target activity of TRPC6 modulators, second screen; shares compounds with TRPC6 inh; HEK293 TRPC4/mu-opioid, membrane potential dye fluorescence; stimulated with maximal-effect DAMGO; inhibition, % at 10 µM; hit rate 55% among 2,400; AID 488928;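 active means drop in membrane potential signal beyond 5 SD of the control wells in both duplicate plates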;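 further: TRPC4 counter screen for TRPC6 hits run under conditions tuned for TRPC6 not TRPC4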
TRPC6 block conf: confirmation of mouse TRPC6 inhibitors; shares compounds with TRPC6 inh; HEK293-TRPC6, membrane potential dye, ACh-evoked depolarization; inhibition, % at 10 µM; hit rate 43% among 3,300;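 active means fluorescence ratio falls more than 5 SD below the full-stimulation control mean, in both duplicate runs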;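 further: integrated fluorescence ratio of peak minus minimum over baseline after agonist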
TRPC6 act conf: confirmation of mouse TRPC6 activators. shares compounds with TRPC6 inh. HEK293-TRPC6 membrane potential dye fluorescence, FDSS. activation, % at 10 µM. hit rate 11% among 2,800. AID 488961;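 active means ratio signal rise beyond 5 SD above unstimulated control wells' mean, seen in both duplicate runs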;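 further: plate controls were buffer EC0 wells for no effect and acetylcholine ECmax response for full effect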
The depositor's hits bear a star; i = inactive; nt = no result given.

SMILES	TRPC4 inh	TRPC4 potent	TRPC6 activator	TRPC4 act	TRPC6 inh	HEK293 MPD ctr-2	HEK293 MPD ctr 2-2	TRPC4 ctr mod	TRPC4 ctr inh 2	TRPC6 block conf	TRPC6 act conf	others
COc1ccc(/C(O)=C2/C(=O)C(=O)N(CCN3CCNCC3)C2c2cccc([N+](=O)[O-])c2)cc1 (stereo not given)	i	i	i	i	i	nt	nt	nt	nt	nt	nt
COc1ccc(/C=C/C(=O)NCC(=O)N/N=C(/C)c2ccc(Cl)cc2)cc1	i	i	i	i	i	nt	nt	nt	nt	nt	nt
Cc1ccc2c(c1)sc(-c1ccc(N(C)C)cc1)[n+]2C	i	i	i	i	-5.55*	i	84.5%*	i	i	56.5%*	i
CCOc1ccc(S(=O)(=O)NC(C)C)cc1C(N)=O	i	i	i	i	i	nt	nt	nt	nt	nt	nt
CC1=NN(C(N)=S)C(=O)C1N=Nc1cccc([N+](=O)[O-])c1 (stereo not given)	i	i	i	i	-5.26*	i	i	i	i	i	i
CCOc1cc(N2CCOCC2)c(OCC)cc1NC(=O)c1ccccc1C	i	i	i	i	i	nt	nt	nt	nt	nt	nt
c1ccc2c(N3CCOCC3)c3c(nc2c1)CCC3	i	i	i	i	-5.32*	-283.0%*	i	-40.5%*	48.0%*	i	i
CC(=O)NC(CC(=O)N(C)Cc1cccc(Cl)c1Cl)c1ccccc1 (stereo not given)	i	i	i	i	i	nt	nt	nt	nt	nt	nt
Cc1noc(C)c1CN1C(=O)c2ccccc2C1=O	i	i	i	i	i	nt	nt	nt	nt	nt	nt
O=C(C1CCCN(Cc2ccccc2F)C1)N1CCCCC1 (stereo not given)	i	i	i	i	i	nt	nt	nt	nt	nt	nt
CN1CCN(c2ccc(NC(=O)c3cc4ccccc4o3)cc2)CC1	i	i	i	i	-5.17*	i	i	i	48.5%*	41.0%*	i
CCc1noc(C)c1C(=O)Nc1ccc(-c2nnc3n2CCCCC3)cc1	i	i	i	i	-4.98*	i	i	i	i	i	i
COc1ccc(C(CCNCc2ccc(N(C)C)cc2)C(C)C)cc1 (stereo not given)	i	i	i	i	-5.17*	237.0%*	i	44.5%*	56.0%*	46.5%*	nt
CCCS(=O)(=O)c1c(S(=O)(=O)CCC)c2ccc(C(N)=O)cn2c1C(=O)OC	i	i	i	i	i	nt	nt	nt	nt	nt	nt
Cc1cccc(CC(=O)NCC2CCCCC2)c1	i	i	i	i	i	nt	nt	nt	nt	nt	nt
CC1=CC(C)(C)N(C(=O)CNC2CCCC2)c2cc(C)ccc21	i	i	i	i	-6.4*	125.0%*	i	31.0%*	45.0%*	54.5%*	nt
CCN(CC)CCN(C(=O)Cn1nnc(-c2ccc(C)o2)n1)C(C(=O)NC1CCCC1)c1ccc(F)cc1 (stereo not given)	i	i	29.6*	i	i	343.0%*	i	67.5%*	43.5%*	i	192.0%*
COC(=O)CSc1nc(-c2ccc(F)cc2)cc(C(F)(F)F)n1	i	i	i	i	i	nt	nt	nt	nt	nt	nt
Cc1ccc(NS(=O)(=O)c2ccc(C(=O)N3CCC3)cc2)cc1	i	i	i	i	i	nt	nt	nt	nt	nt	nt
CC1Cc2ccccc2N1C(=O)COc1ccc2c(c1)OCO2 (stereo not given)	i	i	i	i	i	nt	nt	nt	nt	nt	nt
CC(=O)c1ccc(N2CCN(C(=O)CCCn3c(=O)[nH]c4ccccc4c3=O)CC2)cc1	i	i	i	i	i	nt	nt	nt	nt	nt	nt
COc1c2c(cc3c1C(CC(O)Cc1ccccc1)N(C)CC3)OCO2 (stereo not given)	i	i	i	96*	i	nt	nt	nt	nt	nt	nt
CCOC(=O)C1=c2s/c(=C\c3cccnc3)c(=O)n2C(N)=C(C(=O)OC)C1c1cccnc1 (stereo not given)	i	i	i	i	-5.1*	i	i	i	i	i	i
O=C(CN1C(=O)C(=O)N(Cc2ccccc2)C1=O)Nc1ccc(F)c(Cl)c1	i	i	i	i	i	nt	nt	nt	nt	nt	nt
CCC(C)n1c(=N)c(C#N)cc2c(=O)n3cc(C)ccc3nc21 (stereo not given)	i	i	i	i	-6.89*	i	i	i	i	i	i
N#CC1=C(N)S[C@@H](C(=O)c2ccc(F)cc2)[C@@H]1c1cccs1	i	i	i	i	-6.52*	i	i	i	i	i	i
Cc1c(C)n(C)c2ccc(C(=O)NCCCN3CCN(c4ccccc4F)CC3)cc12	i	i	i	i	-7.26*	i	i	i	67.0%*	42.5%*	i
O=[N+]([O-])c1cccc(/C=N/NC2=NCCCCC2)c1	i	i	i	i	-5.08*	-80.5%*	i	-15.0%*	39.0%*	i	i
CCOC(=O)c1ccc(NC(=O)CN(Cc2ccc(Cl)cc2)S(C)(=O)=O)cc1	i	i	i	i	-6.6*	nt	nt	nt	nt	i	i	TRPC4 spec 2=i;TRPC4 spec=-12.3%*;HEK293 MPD ctr 2-1=i;HEK293 MPD ctr-1=i
CCc1nc2sccc2c(=O)[nH]1	i	i	i	i	i	nt	nt	nt	nt	nt	nt
